The structures appear in SMILES notation. Values after ≈ are worked out from the molar mass of the structure shown.

The test system of series [1] is S. aureus ATCC 29213 cell-wall biosynthesis. Put plainly: Macromolecular synthesis assay, cell wall. It counts as cell-based, Staphylococcus aureus. Particulars: 2 at 0.5 MIC. A digest of the protocol: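 Logarithmic-phase S. aureus ATCC 29213 was treated with test compound at 1/2 MIC. Peptidoglycan synthesis was followed as D-[2,3-3H]-alanine incorporation into cell wall, with fosfomycin (16 μg/mL) as control. Maximum inhibition was taken at 120 min.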

For series [2], the system named is S. aureus VRS1. Put plainly: MIC, in vitro antibacterial activity. The note with it: Staphylococcus aureus, MRSA. It counts as cell-based.
Series [3] has as its system S. aureus NRS70. As to the kind of experiment: MIC, in vitro antibacterial activity. It counts as cell-based. The note with it: Staphylococcus aureus, MRSA|NRS70.
Series [4] deals with S. aureus NRS120. As to the kind of experiment: MIC, in vitro antibacterial activity. It is filed as cell-based. Particulars: Staphylococcus aureus, MRSA|NRS120.
A short description of series [5]: Alkylating agent test.
Series [6] has as its system S. aureus ATCC 29213. As to the kind of experiment: MIC, in vitro antibacterial activity. It counts as cell-based, Staphylococcus aureus.
The nature of series [7]: Metabolic stability in human S9. It is filed as in vitro ADME. Particulars: liver S9.
For series [8], the system named is S. aureus NRS100. Put plainly: MIC, in vitro antibacterial activity. Particulars: Staphylococcus aureus, MRSA|NRS100. It is filed as cell-based.
Series [9] deals with S. aureus NRS123. As to the kind of experiment: MIC, in vitro antibacterial activity. It is filed as cell-based. The note with it: Staphylococcus aureus, MRSA|NRS123.
Series [10] addresses PBP2a allosteric site (Staphylococcus aureus, UniProt P07944). As to the kind of experiment: Intrinsic fluorescence quenching of oxacillin-acylated PBP2a. It counts as binding, S. aureus. A digest of the protocol:
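PBP2a intrinsic fluorescence was excited at 280 nm and emission spectra were scanned while test compound was titrated to the final concentrations shown. Kd came from nonlinear regression of the change in maximum fluorescence intensity, averaged over three experiments.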

Series [11] deals with PBP2a (Staphylococcus aureus, UniProt P07944). As to the kind of experiment: Bocillin FL competition assay, purified recombinant PBP2a. It counts as binding, S. aureus. The procedure, abridged: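 Recombinant purified PBP2a (1 μM) was labeled with fluorescent Bocillin FL (20 μM) in the presence of increasing amounts of test compound (μg/mL). Competition was read as loss of fluorescence labeling of the active site, and an apparent IC50 was derived.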

Series [12] can be described thus: Pharmacokinetics after single iv or po dose. It counts as in vivo, mice.
The test system of series [13] is T7 transcription. Put plainly: In vitro transcription assay, T7 transcription kit. It counts as biochemical.
Series [14] has as its system S. aureus VRS2. Put plainly: MIC, in vitro antibacterial activity. It is filed as cell-based. Particulars: Staphylococcus aureus, MRSA.
Series [15] concerns S. aureus ATCC 29213 RNA synthesis. As to the kind of experiment: Macromolecular synthesis assay, RNA. It counts as cell-based, Staphylococcus aureus. The note with it: 0.5 MIC. The procedure, abridged: (§1)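 Logarithmic-phase S. aureus ATCC 29213 was exposed to test compound at 1/2 MIC, and incorporation of radiolabeled precursors was monitored: [methyl-3H]-thymidine (DNA), [5,6-3H]-uridine (RNA) and L-[4,5-3H]-leucine (protein). Controls were ciprofloxacin 0.5 μg/mL (DNA), rifampicin 8 ng/mL (RNA) and tetracycline 31 ng/mL (protein). Maximum inhibition was taken at 80 min for DNA and at 120 min for RNA and protein.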

Series [16] deals with HepG2 cells. As to the kind of experiment: XTT cell proliferation assay. It is filed as cell-based. Particulars: Homo sapiens, HepG2, read-out: IC50, XTT cell proliferation assay.
The test system of series [17] is S. aureus ATCC 29213 DNA synthesis. Put plainly: Macromolecular synthesis assay, DNA. It is filed as cell-based, Staphylococcus aureus. The note with it: 0.5 MIC. The procedure, abridged: as §1
For series [18], the system named is S. epidermidis ATCC 35547. Put plainly: MIC, in vitro antibacterial activity. It is filed as cell-based. Particulars: Staphylococcus epidermidis, ATCC35547.
In series [19] the test system is S. aureus NRS119. Put plainly: MIC, in vitro antibacterial activity. It is filed as cell-based. The note with it: Staphylococcus aureus, MRSA|NRS119.
In series [20] the test system is S. aureus ATCC 29213 protein synthesis. Put plainly: Macromolecular synthesis assay, protein. It is filed as cell-based, Staphylococcus aureus. Particulars: 0.5 MIC. A digest of the protocol:
as §1

Series [21] in a line: Hemolysis of red blood cells. It is filed as cell-based.
Series [22] is described as follows: Metabolic stability in rat S9. It is filed as in vitro ADME. The note with it: liver S9.
Series [23] concerns PBP1 (pbpA antisense, MRSA COL). Put plainly: Antisense sensitization, pbpA antisense in MRSA COL. It is filed as cell-based, S. aureus. The note with it: xylose induction.
Series [24] is described as follows: Water solubility. It counts as physicochemical. A digest of the protocol: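 Test compound tested as its sodium salt, dissolved in water.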
Series [25] can be described thus: Glutathione adduct formation. It counts as in vitro ADME.
For series [26], the system named is PBP2a (pbp2a antisense, MRSA COL). Put plainly: Antisense sensitization, pbp2a antisense in MRSA COL. It counts as cell-based, S. aureus. Particulars: xylose induction.
Series [27] can be described thus: Stability in mouse plasma. It counts as in vitro ADME.
Series [28] has as its system S. aureus NRS128. As to the kind of experiment: MIC, in vitro antibacterial activity. It counts as cell-based. Particulars: Staphylococcus aureus, MSSA|NRS128.
Series [29] deals with E. coli S30 extract translation. It is filed as biochemical. Particulars: β-galactosidase assay system.
Series [30] has as its system E. faecium. As to the kind of experiment: MIC, ESKAPE panel. It counts as cell-based, Enterococcus faecium.
The subject of series [31] is Gram-negative bacteria of our panel. As to the kind of experiment: Antibacterial activity, E. coli and ESKAPE panel. It is filed as cell-based. The note with it: Gram-negative bacteria of the E. coli/ESKAPE panel.
The mark [32] stands for this setting: experiment with meropenem control.
[33] abbreviates: Staphylococcus aureus, ATCC29213|MSSA.

PBP2a, sequence (P07944 whole entry): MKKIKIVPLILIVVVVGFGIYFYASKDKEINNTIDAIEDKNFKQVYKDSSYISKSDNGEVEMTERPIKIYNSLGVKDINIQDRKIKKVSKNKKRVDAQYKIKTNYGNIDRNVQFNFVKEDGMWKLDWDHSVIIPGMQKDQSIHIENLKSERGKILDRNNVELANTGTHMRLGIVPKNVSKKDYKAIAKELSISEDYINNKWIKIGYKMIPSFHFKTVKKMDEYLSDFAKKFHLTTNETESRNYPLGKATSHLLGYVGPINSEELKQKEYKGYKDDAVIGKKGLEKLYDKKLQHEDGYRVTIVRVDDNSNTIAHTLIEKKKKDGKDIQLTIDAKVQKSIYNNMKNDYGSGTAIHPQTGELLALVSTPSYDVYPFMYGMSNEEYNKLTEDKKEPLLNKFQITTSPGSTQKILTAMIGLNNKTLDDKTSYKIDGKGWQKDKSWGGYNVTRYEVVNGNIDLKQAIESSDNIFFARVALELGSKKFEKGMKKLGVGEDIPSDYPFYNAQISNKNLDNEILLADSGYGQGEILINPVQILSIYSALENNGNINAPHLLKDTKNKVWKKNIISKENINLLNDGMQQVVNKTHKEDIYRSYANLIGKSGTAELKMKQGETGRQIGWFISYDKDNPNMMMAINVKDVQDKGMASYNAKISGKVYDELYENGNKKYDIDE
PBP2a allosteric site, sequence (P07944 whole entry): as above

On to `C[C@@H](O)[C@H]1C(=O)N2C(C(=O)O)=C(S[C@@H]3CN[C@H](C(=O)N(C)C)C3)[C@H](C)[C@H]12` [meropenem, reference compound], for which, in [1] (setting [32]), the “inhibition of cell-wall biosynthesis (D-[2,3-3H]-alanine incorporation)” value was found to be 64 ± 2%.
On to `N#Cc1ccc(/C=C/c2nc3ccccc3c(=O)n2-c2cccc(C(=O)O)c2)cc1` [compound 2, (E)-3-(3-carboxyphenyl)-2-(4-cyanostyryl)quinazolin-4(3H)-one], for which the MIC (in general, the least concentration at which growth counts as inhibited) is 16 µg/mL (≈ 40.7 µM) in series [2]; 2 µg/mL (≈ 5.08 µM) in series [3]; 8 µg/mL (≈ 20.3 µM) in series [4]; 2 µg/mL (≈ 5.08 µM) in series [6] (setting [33]); 16 µg/mL (≈ 40.7 µM) in series [8]; 2 µg/mL (≈ 5.08 µM) in series [9]. Besides, the MIC in series [14] worked out at 2 µg/mL (≈ 5.08 µM); in series [18], 1 µg/mL (≈ 2.54 µM); in series [19], 8 µg/mL (≈ 20.3 µM); in [28], 4 µg/mL (≈ 10.2 µM). Besides, the alkylating agent entry in [5] is listed as “not an alkylating agent”. Further, the fraction remaining at 1 h in series [7] and in series [22] was 100% in each case. The affinity in [10], expressed as Kd, was 17.5 µM. Further, the IC50 was 356 µM in series [11] and 63 ± 1 µg/mL (≈ 160 µM) in series [16]. Further, the maximum concentration in series [12] (mice, single 10 mg/kg oral (po) dose) turned out to be 1.29 µg/mL. The “time plasma levels sustained above MIC” value in series [12] (mouse, in vivo, iv, 10 mg/kg) turned out to be 2 h. Moreover, the clearance in series [12] (mouse, plasma, iv, 10 mg/kg) came out at 6.87 mL/min/kg. Further, the half-life – broadly, how long it takes for the measured level to halve – in [12] (mouse, plasma, iv, 10 mg/kg) was greater than 20 h; in [12] (mouse, plasma, po, 10 mg/kg) it was greater than 20 h. Further, the “inhibition of in vitro transcription” value in series [13] is on record as “did not show inhibition”. Also, the “effect on transcription (RNA synthesis, [5,6-3H]-uridine incorporation)” value in series [15] was “did not significantly affect”. In [17], the “effect on replication (DNA synthesis, [methyl-3H]-thymidine incorporation)” value is on record as “did not significantly affect”. Also, the “effect on translation (protein synthesis, L-[4,5-3H]-leucine incorporation)” value in series [20] is on record as “did not significantly affect”. The molecule also showed a hemolysis at 50 μg/mL in [21] of less than 1%. Moreover, the “sensitization on attenuation of PBP1 expression” value in series [23] is given as “sensitized the strain”. Further, the concentration in solution in series [24] (solubility) came to 8000 µg/mL (≈ 20300 µM). Besides, in [25], the glutathione adduct formation result was “did not form glutathione adducts”. Besides, in series [26], the “sensitization on attenuation of PBP2a expression” value was “sensitized the strain”. Further, the “inhibition of cell-wall biosynthesis (D-[2,3-3H]-alanine incorporation)” value in series [1] (experiment with fosfomycin control, fosfomycin 16 μg/mL, 120 min) came out at 51 ± 12%; in series [1] (setting [32]) it was 61 ± 4%. In series [27], the “half-life in mouse plasma” value is recorded as 141 h. In addition, in series [29], the “inhibition of in vitro translation” value was “did not show inhibition”.
In the case of `CC(=O)NC[C@H]1CN(c2ccc(N3CCOCC3)c(F)c2)C(=O)O1` [linezolid], the minimal inhibitory concentration (MIC) came out at 2 µg/mL (≈ 5.93 µM) in series [2]; 1 µg/mL (≈ 2.96 µM) in series [3]; 32 µg/mL (≈ 94.9 µM) in [4]; 4 µg/mL (≈ 11.9 µM) in series [6] (setting [33]); 2 µg/mL (≈ 5.93 µM) in [8]; 2 µg/mL (≈ 5.93 µM) in [9]. Moreover, the minimal inhibitory concentration (MIC) in series [14] was 2 µg/mL (≈ 5.93 µM); in series [18], 1 µg/mL (≈ 2.96 µM); in series [19], 32 µg/mL (≈ 94.9 µM); in [28], 1 µg/mL (≈ 2.96 µM).
As for `Cc1onc(-c2ccccc2)c1C(=O)N[C@@H]1C(=O)N2[C@@H]1SC(C)(C)[C@@H]2C(=O)O` [oxacillin], the minimal inhibitory concentration (MIC) in [2] turned out to be 512 µg/mL (≈ 1280 µM); in series [3], 32 µg/mL (≈ 79.7 µM); in series [4], 512 µg/mL (≈ 1280 µM); in series [6] (setting [33]), 0.25 µg/mL (≈ 0.623 µM); in series [8] it was 512 µg/mL (≈ 1280 µM); in series [9], 32 µg/mL (≈ 79.7 µM). Also, the minimal inhibitory concentration (MIC) in series [14] was 256 µg/mL (≈ 638 µM); in series [18] it was 128 µg/mL (≈ 319 µM); in series [19], 512 µg/mL (≈ 1280 µM); in [28] it was 0.5 µg/mL (≈ 1.25 µM).
Turning to `N#Cc1ccc(/C=C/c2nc3ccccc3c(=O)n2-c2cccc(C(=O)O)c2)cc1` [compound 1], the MIC in series [6] (S. aureus ATCC 29213, quality control MSSA strain) was found to be 2 µg/mL (≈ 5.08 µM); in [30], 16 µg/mL (≈ 40.7 µM). In [31], the “activity against Gram-negative bacteria” value is on record as “did not have activity”.
Regarding `C[C@@H](O)[C@H]1C(=O)N2C(C(=O)O)=C(SCCN=CN)C[C@H]12` [imipenem], in [23], the “sensitization on attenuation of PBP1 expression” value was “sensitized the strain”. For the same molecule, the “sensitization on attenuation of PBP2a expression” value in series [26] is “sensitized the strain”.
Consider `CCO/N=C(\C(=O)N[C@@H]1C(=O)N2C(C(=O)[O-])=C(Sc3nc(-c4cc[n+](C)cc4)cs3)CS[C@H]12)c1nsc(N)n1` [ceftaroline], for which the “sensitization on attenuation of PBP1 expression” value in series [23] is listed as “sensitized the strain”. Besides, in series [26], the “sensitization on attenuation of PBP2a expression” value is on record as “sensitized the strain”.
As for `CN[C@H](CC(C)C)C(=O)N[C@H]1C(=O)N[C@@H](CC(N)=O)C(=O)N[C@H]2C(=O)N[C@H]3C(=O)N[C@H](C(=O)N[C@H](C(=O)O)c4cc(O)cc(O)c4-c4cc3ccc4O)[C@H](O)c3ccc(c(Cl)c3)Oc3cc2cc(c3O[C@@H]2O[C@H](CO)[C@@H](O)[C@H](O)[C@H]2O[C@H]2C[C@](C)(N)[C@H](O)[C@H](C)O2)Oc2ccc(cc2Cl)[C@H]1O` [vancomycin], the minimum inhibitory concentration (MIC) in series [2] was 512 µg/mL (≈ 353 µM); in [3] it was 1 µg/mL (≈ 0.69 µM); in series [4], 2 µg/mL (≈ 1.38 µM); in [6] (setting [33]) it was 1 µg/mL (≈ 0.69 µM); in series [8], 2 µg/mL (≈ 1.38 µM); in series [9] it was 1 µg/mL (≈ 0.69 µM). Besides, the minimal inhibitory concentration (MIC) in series [14] came out at 64 µg/mL (≈ 44.2 µM); in [18] it was 16 µg/mL (≈ 11 µM); in series [19], 2 µg/mL (≈ 1.38 µM); in series [28], 1 µg/mL (≈ 0.69 µM).
